IC50 data for seven molecules are collected here from ChEMBL document CHEMBL1136142, “Synthesis, biological evaluation and DNA binding properties of novel bleomycin analogues” (Bioorg Med Chem Lett, 2003).

pIC50: −log10 of the molar value.

One assay concerns HeLa. Put plainly: In vitro antitumor activity against HeLa cell lines by using MTT assay. The following applies: Homo sapiens. It is filed as functional, cell-based. A digest of the protocol: (§1)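 Tetrazolium salt (MTT) read-out of in vitro growth inhibition; the reported value is the concentration producing 50% inhibition (IC50).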
Background: Tetrazolium dyes change colour on reduction, which living cells bring about.

Another assay concerns BGC-823. Description: In vitro antitumor activity against BGC-823 cell lines by using MTT assay. It is filed as functional, cell-based. The following applies: Homo sapiens. A digest of the protocol:
as §1

One may read the pIC50 as −log10 of the IC50, conventionally taken in molar units. For `Cc1c(N)nc([C@H](CC(N)=O)NCC(N)C(N)=O)nc1C(=O)N[C@H](C(=O)NC(C)C(O)[C@H](C)C(=O)N[C@H](C(=O)NCCc1nc(-c2nc(C(=O)NCCC[S+](C)C)cs2)cs1)[C@@H](C)O)[C@@H](O[C@@H]1O[C@@H](CO)[C@@H](O)[C@H](O)[C@@H]1O[C@H]1O[C@H](CO)[C@@H](O)[C@H](OC(N)=O)[C@@H]1O)c1c[nH]cn1` (some centres undefined), the negative-log IC50 (pIC50) with HeLa was 4.79; in the assay on BGC-823 it was 5.00.

`Cc1c(N)nc([C@H](CC(N)=O)NCC(N)C(N)=O)nc1C(=O)N[C@H](C(=O)NC(C)C(O)[C@H](C)C(=O)N[C@H](C(=O)NCCc1nc(-c2nc(C(=O)NCCCNCCCCNC(=O)c3ccccn3)cs2)cs1)[C@@H](C)O)[C@@H](O[C@@H]1O[C@@H](CO)[C@@H](O)[C@@H](O)[C@@H]1O[C@H]1O[C@H](CO)[C@@H](O)[C@H](OC(N)=O)[C@@H]1O)c1c[nH]cn1` (some centres undefined): the negative logarithm of the IC50 (pIC50) with HeLa is 4.83; with BGC-823 it was 4.97.

For `Cc1c(N)nc([C@H](CC(N)=O)NCC(N)C(N)=O)nc1C(=O)N[C@H](C(=O)NC(C)C(O)[C@H](C)C(=O)N[C@H](C(=O)NCCc1nc(-c2nc(C(=O)NCCCNCCCCNC=O)cs2)cs1)[C@@H](C)O)[C@@H](O[C@@H]1O[C@@H](CO)[C@@H](O)[C@@H](O)[C@@H]1O[C@H]1O[C@H](CO)[C@@H](O)[C@H](OC(N)=O)[C@@H]1O)c1c[nH]cn1` (some centres undefined), the figures for the pIC50 in the assay with HeLa and with BGC-823 were 4.91 and 4.51, respectively.

`CCCC(=O)NCCCCNCCCNC(=O)c1csc(-c2csc(CCNC(=O)[C@@H](NC(=O)[C@@H](C)C(O)C(C)NC(=O)[C@@H](NC(=O)c3nc([C@H](CC(N)=O)NCC(N)C(N)=O)nc(N)c3C)[C@@H](O[C@@H]3O[C@@H](CO)[C@@H](O)[C@@H](O)[C@@H]3OC3O[C@H](CO)[C@@H](O)[C@H](OC(N)=O)[C@@H]3O)c3c[nH]cn3)[C@@H](C)O)n2)n1` (some centres undefined): the pIC50 in the assay on HeLa was 4.86; in the assay on BGC-823, 5.58.

In the case of `CC(=O)NCCCCNCCCNC(=O)c1csc(-c2csc(CCNC(=O)[C@@H](NC(=O)[C@@H](C)C(O)C(C)NC(=O)[C@@H](NC(=O)c3nc([C@H](CC(N)=O)NCC(N)C(N)=O)nc(N)c3C)[C@@H](O[C@@H]3O[C@@H](CO)[C@@H](O)[C@@H](O)[C@@H]3O[C@H]3O[C@H](CO)[C@@H](O)[C@H](OC(N)=O)[C@@H]3O)c3c[nH]cn3)[C@@H](C)O)n2)n1` (some centres undefined), the negative logarithm of the IC50 (pIC50) in the assay with HeLa is 4.82; in the assay with BGC-823, 4.66.

For the molecule `CCC(=O)NCCCCNCCCNC(=O)c1csc(-c2csc(CCNC(=O)[C@@H](NC(=O)[C@@H](C)C(O)C(C)NC(=O)[C@@H](NC(=O)c3nc([C@H](CC(N)=O)NCC(N)C(N)=O)nc(N)c3C)[C@@H](O[C@@H]3O[C@@H](CO)[C@@H](O)[C@@H](O)[C@@H]3O[C@H]3O[C@H](CO)[C@@H](O)[C@H](OC(N)=O)[C@@H]3O)c3c[nH]cn3)[C@@H](C)O)n2)n1` (some centres undefined), the negative-log IC50 (pIC50) with HeLa is 4.84; with BGC-823, 5.19.

For the molecule `Cc1c(N)nc([C@H](CC(N)=O)NCC(N)C(N)=O)nc1C(=O)N[C@H](C(=O)NC(C)C(O)[C@H](C)C(=O)N[C@H](C(=O)NCCc1nc(-c2nc(C(=O)NCCCNCCCCNC(=O)c3ccccc3)cs2)cs1)[C@@H](C)O)[C@@H](O[C@@H]1O[C@@H](CO)[C@@H](O)[C@@H](O)[C@@H]1O[C@H]1O[C@H](CO)[C@@H](O)[C@H](OC(N)=O)[C@@H]1O)c1c[nH]cn1` (some centres undefined), the negative-log IC50 (pIC50) in the assay with HeLa is 4.93; with BGC-823, 5.13.
